The species entered for series [1] is Homo sapiens. Nature of the series: Inhibition of P-gp in human K562/Dox cells assessed as potentiation of doxorubicin-induced cytotoxicity by measuring ratio of doxorubicin IC50 to doxorubicin IC50 in presence of test compound at 3 uM after 72 hrs by MTT assay. The format is cell-based. An outline of the steps:
(§1)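 K562/DOX cells were exposed 72 h to doxorubicin (0.0001–100 μM) with or without modulator at 0.1, 1.0 or 3.0 μM, then read by MTT at 570 nm. Reversal fold is doxorubicin IC50 without modulator divided by IC50 with modulator. Quadruplicate cultures, at least three determinations.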

The test system of series [2] is K562. Nature of the series: Induction of Rh-123 accumulation in human K562 cells at 1 uM preincubated for 15 mins followed by Rh-123 addition and measured after 30 mins by FACS analysis. The format is functional, cell-based. An outline of the steps:
(§2)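 Cells (K562/DOX or parental K562) got modulator at 1.0 μM, with 15 min pre-exposure, then were loaded with 5.0 μM rhodamine-123 for 30 min at 37 °C in 5% CO2. After washing, cells sat in Rh-123-free medium with or without modulator for 30 or 60 min efflux. Cells were washed in ice-cold PBS and read by flow cytometry (≥20,000 gated events). MFI ratio is median fluorescence of treated over untreated control.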
Background: A flow cytometer gives signals particle by particle.

Series [3] has as its system K562. Nature of the series: Cytotoxicity against human K562 cells at 0.1 to 3 uM after 72 hrs by MTT assay. The format is cell-based. The following applies: k562, 72 h. Put shortly:
(§3)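 Compounds were given alone at 0.1, 1.0 and 3.0 μM to parental K562 and to P-gp-overexpressing K562/DOX cells. Exponential-phase cells were seeded at 10^4 cells/well and kept 72 h at 37 °C in 5% CO2. MTT was then added for 3 h, formazan was dissolved in acidified isopropanol, and absorbance was read at 570 nm.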
A general note: Formazan colour is commonly taken as a measure of viable cells.

The species entered for series [4] is Homo sapiens. Nature of the series: (§4) Inhibition of P-gp in human K562/Dox cells assessed as potentiation of doxorubicin-induced cytotoxicity after 72 hrs by MTT assay. The format is cell-based. An outline of the steps:
(§5)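 Doxorubicin (0.0001–100 μM) was tested alone or combined with modulator at 0.1, 1.0 or 3.0 μM on K562/DOX or parental K562 cells, seeded at 10^4 cells/well. Plates ran 72 h at 37 °C in 5% CO2, followed by 3 h MTT, acidified isopropanol and A570. Doxorubicin IC50 was taken as mean ± SE of at least three determinations with quadruplicate cultures.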

Series [5] is filed under the species Homo sapiens. Put plainly: Inhibition of P-gp in human K562/Dox cells assessed as reduction in Rh-123 efflux by measuring mean fluorescence intensity at 1 uM preincubated for 15 mins followed by Rh-123 addition for 30 mins and subsequent replacement in Rh-123 free medium measured after 60 mins by FACS analysis. The format is cell-based. An outline of the steps:
(§6)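 K562/DOX cells pretreated with modulator (1.0 μM) 15 min before loading with 5.0 μM rhodamine 123 for 30 min at 37 °C, 5% CO2. Washed, then held in Rhd 123-free medium with or without modulator for 30 or 60 min. Cells washed in ice-cold PBS and analysed by flow cytometry (≥20,000 gated events). MFI ratio = median fluorescence of treated/untreated control. Mean ± SE, three independent experiments.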

Series [6] is filed under the species Homo sapiens. Put plainly: Inhibition of P-gp in human K562/Dox cells assessed as reduction in Rh-123 efflux by measuring mean fluorescence intensity at 1 uM preincubated for 15 mins followed by Rh-123 addition for 30 mins and subsequent replacement in Rh-123 free medium measured after 30 mins by FACS analysis. It counts as cell-based. Put shortly: as §6
Series [7] relates to K562. Put plainly: Inhibition of Rh-123 efflux in human K562 cells at 1 uM preincubated for 15 mins followed by Rh-123 addition for 30 mins and subsequent replacement in Rh-123 free medium measured after 30 to 60 mins by FACS analysis. The format is functional, cell-based. Put shortly: as §2
Series [8] can be described thus: Half life in Sprague-Dawley rat plasma up to 1 uM by LC-MS/MS analysis. The format is ADME, cell-free. Put shortly:
(§7)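 Analyte at 1 μM was placed in PBS, pooled human plasma (healthy male volunteers) or Sprague-Dawley male rat plasma. Samples were incubated at 37 °C for 0, 30, 60 and 120 min in triplicate. Internal standard was added, samples were centrifuged, and supernatants were dried and redissolved in 10 mM formic acid water:acetonitrile 80:20. Quantitation was by LC-MS/MS, positive ESI, MRM. Plasma hydrolytic activity was checked with ketoprofen ethyl ester or enalapril.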

The test system of series [9] is K562. Put plainly: Potentiation of doxorubicin-induced cytotoxicity against human K562 cells at 1 uM after 72 hrs by MTT assay. It counts as functional, cell-based. An outline of the steps:
as §5

Series [10] is described as follows: Half life in PBS up to 1 uM by LC-MS/MS analysis. It counts as physicochemical. Put shortly:
as §7

The species entered for series [11] is Homo sapiens. Nature of the series: Inhibition of P-gp in human K562/Dox cells assessed as potentiation of doxorubicin-induced cytotoxicity by measuring ratio of doxorubicin IC50 to doxorubicin IC50 in presence of test compound at 0.1 uM after 72 hrs by MTT assay. It counts as cell-based. An outline of the steps: as §1
The species entered for series [12] is Homo sapiens. Nature of the series: Inhibition of P-gp in human K562/Dox cells assessed as potentiation of doxorubicin-induced cytotoxicity by measuring ratio of doxorubicin IC50 to doxorubicin IC50 in presence of test compound at 1 uM after 72 hrs by MTT assay. It counts as cell-based. Put shortly:
as §1

The nature of series [13]: Half life in human plasma up to 1 uM by LC-MS/MS analysis. The format is ADME, cell-free. Put shortly:
as §7

For series [14], the species on record is Homo sapiens. Put plainly: Inhibition of P-gp in human K562/Dox cells assessed as increase in Rh-123 accumulation at 1 uM preincubated for 15 mins followed by Rh-123 addition measured after 30 to 60 mins by FACS analysis. It counts as cell-based. Put shortly: as §2
A short description of series [15]: Cytotoxicity against human K562/Dox cells at 0.1 to 3 uM after 72 hrs by MTT assay. The format is cell-based. Put shortly: as §3
For series [16], the system named is K562. Put plainly: Potentiation of doxorubicin-induced cytotoxicity against human K562 cells at 0.1 to 3 uM after 72 hrs by MTT assay. It counts as functional, cell-based. An outline of the steps: as §5
A short description of series [17]: as §4. The format is cell-based. The following applies: K562, 72 h. Put shortly: as §5
Series [18] is filed under the species Homo sapiens. Nature of the series: Inhibition of P-gp in human K562/Dox cells assessed as reduction in Rh-123 efflux by measuring increase in mean fluorescence intensity at 1 uM preincubated for 15 mins followed by Rh-123 addition for 30 mins and subsequent replacement in Rh-123 free medium measured after 30 mins by FACS analysis relative to control. The format is cell-based. Put shortly:
as §2

Series [19] in a line: Cytotoxicity against human K562/Dox cells at 3 uM after 72 hrs by MTT assay relative to control. The format is cell-based. An outline of the steps:
as §3

The species named for series [20] is Homo sapiens. Nature of the series: Inhibition of P-gp in human K562/Dox cells assessed as reduction in Rh-123 efflux by measuring increase in mean fluorescence intensity at 1 uM preincubated for 15 mins followed by Rh-123 addition for 30 mins and subsequent replacement in Rh-123 free medium measured after 60 mins by FACS analysis relative to control. The format is cell-based. An outline of the steps: as §2

pEC50: −log10 of the molar value. Calls of active or inactive are those of the source. No cut-off for these calls is given here.

Broadly, the half-life is the time in which the quantity being followed falls by half. Higher therefore signals slow decline. In the case of `COc1ccc(C(CCCN2CCN(CCOc3cc(OC)c(OC)c(OC)c3)CC2)c2ccc(OC)cc2)cc1`, the results for the Ratio IC50 in the series listed under Homo sapiens [1], in the series filed under Homo sapiens [11] and in the series filed under Homo sapiens [12] were 8.8, 2.4 and 4.5, respectively. For the same molecule, the result with K562 [2], with K562 [9] and in the series on K562 [16] was inactive. Moreover, the Activity result (with K562 [3]; in series [15]) was “Non-Toxic” each time. Besides, in the series filed under Homo sapiens [4], the inhibition result was “Dose-dependent effect”. For the same molecule, the Flu intensity came out at 1.4 in the series filed under Homo sapiens [5] and 5.5 in the series listed under Homo sapiens [6]. Besides, in the series with K562 [7], the inhibition entry was “inactive”. For the same molecule, the half-life in [8], in series [10] and in series [13] was above 4 h in each case. For the same molecule, the “P-gp inhibition activity call (increase in Rh-123 accumulation)” value in the series listed under Homo sapiens [14] was “Active”.

Take `COc1cc2c(cc1OC)CN(CCc1ccc(NC(=O)c3cc(OC)c(OC)cc3NC(=O)c3cnc4ccccc4c3)cc1)CC2`: the Ratio IC50 in the series filed under Homo sapiens [12] came to 31.4.

`CCOC(=O)[C@H](CCc1ccccc1)N[C@@H](C)C(=O)N1CCC[C@H]1C(=O)O` displayed a half-life in [8] of 0.417 h.

In the case of `CCOC(=O)C(C)c1cccc(C(=O)c2ccccc2)c1` (stereo not drawn), in series [13], the half-life came out at 1.83 h.

As usually defined, the pEC50 is −log10 of the EC50, conventionally taken in molar units. Turning to `COc1ccc(C(CCCN2CCN(Cc3cc(OC)c(OC)c(OC)c3)CC2)c2ccc(OC)cc2)cc1`, the figures for the Ratio IC50 in the series listed under Homo sapiens [1], in the series filed under Homo sapiens [11] and in the series filed under Homo sapiens [12] were 73.3, 1.2 and 10.5, respectively. The outcome with K562 [2], in the series with K562 [9] and in the series with K562 [16] was inactive. The Activity result is “Non-Toxic” in the series on K562 [3] and “<= 30%” in series [19]. Further, in the series filed under Homo sapiens [4], the inhibition result is “Dose-dependent effect”. The pEC50 in series [17] was 5.72. For the same molecule, the fold change (FC) turned out to be 30 in the series listed under Homo sapiens [18] and 10 in the series listed under Homo sapiens [20]. The results for the Flu intensity in the series filed under Homo sapiens [5] and in the series filed under Homo sapiens [6] were 11.1 and 30, respectively. Moreover, the inhibition entry in the series on K562 [7] is “inactive”. Also, the half-life in [8], in series [10] and in series [13] was above 4 h each time. The “P-gp inhibition activity call (increase in Rh-123 accumulation)” value in the series listed under Homo sapiens [14] is “Active”.

As for `COc1ccc(C(CCCN2CCN(C/C=C/c3cc(OC)c(OC)c(OC)c3)CC2)c2ccc(OC)cc2)cc1`, the Ratio IC50 was 44 in the series filed under Homo sapiens [1], 1.9 in the series filed under Homo sapiens [11] and 12.9 in the series filed under Homo sapiens [12]. Also, the outcome in the series with K562 [2], with K562 [9] and in the series on K562 [16] was inactive. For the same molecule, the Activity result (with K562 [3]; in [15]) was “Non-Toxic” in each case. In addition, the inhibition entry in the series filed under Homo sapiens [4] was “Dose-dependent effect”. Moreover, in series [17], the negative-log EC50 (pEC50) was 5.57. Besides, the results for the fold change (FC) in the series listed under Homo sapiens [18] and in the series filed under Homo sapiens [20] were 100 and 50, respectively. Also, the results for the Flu intensity in the series filed under Homo sapiens [5] and in the series listed under Homo sapiens [6] were 49.9 and 108, respectively. For the same molecule, the inhibition result in the series on K562 [7] is “inactive”. Besides, the half-life in series [8], in series [10] and in series [13] was above 4 h throughout. The “P-gp inhibition activity call (increase in Rh-123 accumulation)” value in the series filed under Homo sapiens [14] is “Active”.

Consider `COc1cc(/C=C/CN2CCN(Cc3c4ccccc4cc4ccccc34)CC2)cc(OC)c1OC`, for which the Ratio IC50 came out at 22 in the series filed under Homo sapiens [1], 1.7 in the series listed under Homo sapiens [11] and 8.8 in the series filed under Homo sapiens [12]. The outcome in the series on K562 [2], with K562 [9] and with K562 [16] was inactive. In addition, the Activity entry (in the series on K562 [3]; in [15]) was “Non-Toxic” throughout. For the same molecule, in the series listed under Homo sapiens [4], the inhibition result was “Dose-dependent effect”. For the same molecule, the figures for the Flu intensity in the series filed under Homo sapiens [5] and in the series filed under Homo sapiens [6] were 2.4 and 7.5, respectively. Further, in the series with K562 [7], the inhibition result was “inactive”. In addition, the half-life in series [8], in series [10] and in [13] was above 4 h each time. In addition, the “P-gp inhibition activity call (increase in Rh-123 accumulation)” value in the series filed under Homo sapiens [14] is “Active”.

Values taken from ChEMBL document CHEMBL4145532, “Design and synthesis of new potent N,N-bis(arylalkyl)piperazine derivatives as multidrug resistance (MDR) reversing agents” (Eur J Med Chem, 2018).
